Data set [1] is described as follows: Stability in human hepatocytes. It is filed as ADME, cell-based, Hepatocyte.
Data set [2] addresses T1, 5'-nucleotidase (Homo sapiens, UniProt P21589). Briefly: Inhibition of human CD73 expressed in CHO cells incubated for 60 mins before addition of AMP and further incubated for 60 mins by colorimetric assay. It is filed as cell-based. Put shortly:
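Thawed stable CD73-CHO cells in HEPES pH 7.4 saline buffer with 0.1% glucose, 1500 cells/well. Preincubated 60 min at 37 °C with 16-point 1:3 compound dilutions (final 100–0 or 0.1–0 μM; 10 or 2% DMSO). 25 μM AMP then added, 60 min at 37 °C/5% CO2. Supernatant phosphate measured with PiColorLock Gold. Activity normalized to DMSO and no-cell wells. IC50 from a four-parameter fit.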

Data set [3] in a line: Clearance in Sprague-Dawley rat at 0.25 to 0.5 mg/kg, iv measured up to 24 hrs by LC-MS/MS analysis. It is filed as ADME, organism-based. The following applies: in vivo, dose 0.25-0.5 mg/kg. Put shortly:
(§1)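 Male SD rats (0.27–0.30 kg), acclimated. Single IV bolus via femoral vein at 0.25 or 0.5 mg/kg in 31.6% DMA/36.8% ethanol/31.6% PEG. Jugular blood at predose, 5, 15, 30 min, 1, 2, 4, 6, 8, 24 h, collected into K2-EDTA; plasma spun at 4 °C, stored −80 °C until analysis.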

Data set [4] concerns the target T2, 5'-nucleotidase (Mus musculus, UniProt Q61503).
T2 sequence (Q61503 whole entry): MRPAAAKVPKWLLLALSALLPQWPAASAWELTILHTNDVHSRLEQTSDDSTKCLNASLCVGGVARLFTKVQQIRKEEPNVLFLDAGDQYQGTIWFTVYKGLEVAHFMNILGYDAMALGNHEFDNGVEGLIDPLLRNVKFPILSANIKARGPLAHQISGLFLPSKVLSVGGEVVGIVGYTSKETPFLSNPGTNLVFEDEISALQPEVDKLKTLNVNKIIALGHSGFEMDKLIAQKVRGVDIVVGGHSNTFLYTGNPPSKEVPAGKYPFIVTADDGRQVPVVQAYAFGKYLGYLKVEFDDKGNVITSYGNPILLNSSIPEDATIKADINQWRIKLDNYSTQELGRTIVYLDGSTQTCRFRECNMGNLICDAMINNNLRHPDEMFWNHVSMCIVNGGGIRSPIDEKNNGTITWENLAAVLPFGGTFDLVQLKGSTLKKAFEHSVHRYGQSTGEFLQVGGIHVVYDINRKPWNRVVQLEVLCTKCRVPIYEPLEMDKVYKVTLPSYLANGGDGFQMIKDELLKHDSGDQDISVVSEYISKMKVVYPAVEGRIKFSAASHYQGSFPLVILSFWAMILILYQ
In words: Inhibition of soluble mouse CD73 incubated for 60 mins before addition of AMP and further incubated for 60 mins by colorimetric assay.

The target of data set [5] is T1, 5'-nucleotidase. In words: Inhibition of CD73 in human SK-OV-3 cells incubated for 60 mins before addition of AMP and further incubated for 60 mins by colorimetric assay. It is filed as cell-based.
Data set [6] is described as follows: Half life in Sprague-Dawley rat at 0.25 to 0.5 mg/kg, iv measured up to 24 hrs by LC-MS/MS analysis. The following applies: in vivo, dose 0.25-0.5 mg/kg. It is filed as ADME, organism-based. Put shortly:
as §1

A short description of data set [7]: Stability in rat hepatocytes. It is filed as ADME, cell-based, Hepatocyte.
Data set [8] addresses T2, 5'-nucleotidase. In words: Inhibition of mouse CD73 expressed in CHO cells incubated for 60 mins before addition of AMP and further incubated for 60 mins by colorimetric assay. Format: cell-based.
Data set [9] addresses T3, Ectonucleoside triphosphate diphosphohydrolase 8 (Homo sapiens, UniProt Q5MY95).
T3 sequence (Q5MY95 whole entry): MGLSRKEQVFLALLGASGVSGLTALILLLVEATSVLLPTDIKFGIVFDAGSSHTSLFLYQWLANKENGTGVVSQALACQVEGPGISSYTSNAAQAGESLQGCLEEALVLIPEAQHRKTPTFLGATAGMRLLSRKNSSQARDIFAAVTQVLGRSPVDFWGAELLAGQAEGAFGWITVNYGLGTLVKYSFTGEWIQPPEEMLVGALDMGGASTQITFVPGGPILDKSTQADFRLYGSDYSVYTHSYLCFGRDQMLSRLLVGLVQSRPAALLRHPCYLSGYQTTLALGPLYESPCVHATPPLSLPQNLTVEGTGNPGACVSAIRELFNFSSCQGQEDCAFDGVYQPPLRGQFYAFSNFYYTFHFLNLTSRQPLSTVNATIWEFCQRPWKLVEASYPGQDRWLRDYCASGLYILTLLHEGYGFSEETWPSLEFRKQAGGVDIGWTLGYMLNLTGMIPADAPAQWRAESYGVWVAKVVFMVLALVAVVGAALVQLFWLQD
In words: Inhibition of human NTPDase-8 expressed in CHO-K1 cells in presence of DNA/LTX mixture. Format: cell-based. Put shortly: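 CHO-K1 cells transfected overnight (Lipofectamine LTX) with NTPDase2, 3 or 8 plasmid, then harvested into HEPES pH 7.4 buffer. 10,000 cells/well, 2% DMSO, 16-point 1:3 compound dilutions (final 10–0 μM), 1 h preincubation at 37 °C. ATP added at 25 (NTPDase2), 15 (NTPDase3) or 30 μM (NTPDase8), 50 min at 37 °C. Phosphate read with PiColorLock Gold at 620 nm.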

Another data set has as its target Adenosine receptor A2a (Homo sapiens, UniProt P29274). In words: Inhibition of A2AR (unknown origin) expressed in CHO cells assessed as reduction in NECA-stimulated cellular cAMP levels incubated for 90 mins by FRET assay. Format: functional, cell-based. Put shortly: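 Tetracycline-induced CHO cells stably expressing ADORA2A, 2000 cells/well, preincubated with 20-point 1:2 compound dilutions (final 10–0 μM). Stimulated with 30 nM NECA, 30 min at 37 °C. Quenched with ULight-anti-cAMP in lysis buffer, then Eu-cAMP tracer added, 60 min at 37 °C. Inhibition read as change in cellular cAMP.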
In general terms: cAMP levels reflect the balance of adenylyl cyclase and phosphodiesterase activity.

The target of data set [10] is T4, Ectonucleoside triphosphate diphosphohydrolase 1 (Homo sapiens, UniProt P49961).
T4 sequence (P49961 whole entry): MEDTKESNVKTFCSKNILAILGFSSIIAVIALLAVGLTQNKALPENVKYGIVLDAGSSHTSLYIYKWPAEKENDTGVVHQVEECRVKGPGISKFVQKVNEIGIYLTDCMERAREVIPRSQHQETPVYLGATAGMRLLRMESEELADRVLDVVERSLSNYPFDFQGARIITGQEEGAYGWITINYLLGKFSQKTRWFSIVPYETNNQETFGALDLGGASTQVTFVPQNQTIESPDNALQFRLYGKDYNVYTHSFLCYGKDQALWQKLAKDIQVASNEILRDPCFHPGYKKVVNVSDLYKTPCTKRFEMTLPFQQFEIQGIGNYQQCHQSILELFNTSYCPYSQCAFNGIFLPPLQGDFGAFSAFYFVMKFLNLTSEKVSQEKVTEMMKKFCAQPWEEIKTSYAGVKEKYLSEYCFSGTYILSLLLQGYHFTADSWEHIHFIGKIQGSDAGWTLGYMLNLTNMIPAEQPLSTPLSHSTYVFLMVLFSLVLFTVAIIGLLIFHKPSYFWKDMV
Briefly: Inhibition of human CD39 expressed in CHO cells incubated for 4 hrs before addition of ATP and further incubated for 60 mins by colorimetric assay.

The nature of data set [11]: Stability in mouse hepatocytes. Format: ADME, cell-based, Hepatocyte.
A short description of data set [12]: Stability in dog hepatocytes. It is filed as ADME, cell-based, Canis lupus familiaris, Hepatocyte.

The structures appear in SMILES notation.

As a reminder, the IC50 is the concentration that inhibits the measured activity by half. The term clearance denotes a measure of how efficiently the substance is removed, as volume per time. Low readings indicate inefficient removal, high ones efficient removal. The term half-life denotes the time needed for the level to fall by half in the phase considered.

T1 sequence (P21589 whole entry): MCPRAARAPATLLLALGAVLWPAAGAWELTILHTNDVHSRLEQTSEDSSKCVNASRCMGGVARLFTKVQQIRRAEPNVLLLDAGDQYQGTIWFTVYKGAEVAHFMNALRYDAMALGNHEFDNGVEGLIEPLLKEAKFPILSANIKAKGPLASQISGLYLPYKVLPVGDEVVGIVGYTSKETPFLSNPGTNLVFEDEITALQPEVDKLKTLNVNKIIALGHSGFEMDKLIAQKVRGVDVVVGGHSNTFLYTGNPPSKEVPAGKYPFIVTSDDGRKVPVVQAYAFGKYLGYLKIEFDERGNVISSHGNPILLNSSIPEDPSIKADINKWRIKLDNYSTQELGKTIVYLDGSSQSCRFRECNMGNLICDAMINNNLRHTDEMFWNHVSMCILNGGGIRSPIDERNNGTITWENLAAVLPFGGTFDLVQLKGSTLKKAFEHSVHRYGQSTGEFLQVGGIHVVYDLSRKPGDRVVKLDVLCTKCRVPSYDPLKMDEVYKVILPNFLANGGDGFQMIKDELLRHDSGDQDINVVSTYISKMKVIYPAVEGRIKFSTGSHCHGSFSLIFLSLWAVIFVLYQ
Sequence of Adenosine receptor A2a (P29274 whole entry): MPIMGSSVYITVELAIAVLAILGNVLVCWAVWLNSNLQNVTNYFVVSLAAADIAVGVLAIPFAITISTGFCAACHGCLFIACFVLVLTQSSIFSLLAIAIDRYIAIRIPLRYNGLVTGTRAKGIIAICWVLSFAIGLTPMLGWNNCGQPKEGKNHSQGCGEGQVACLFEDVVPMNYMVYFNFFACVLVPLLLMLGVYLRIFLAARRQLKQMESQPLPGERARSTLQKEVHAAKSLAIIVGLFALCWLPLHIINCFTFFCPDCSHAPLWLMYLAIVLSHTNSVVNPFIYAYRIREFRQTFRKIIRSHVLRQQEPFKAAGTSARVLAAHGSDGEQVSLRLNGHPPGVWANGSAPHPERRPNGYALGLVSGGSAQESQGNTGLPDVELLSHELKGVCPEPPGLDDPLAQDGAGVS

On to `O=P(O)(O)COC[C@H]1O[C@@H](n2ncc3c(NC4CCCC4)nc(Cl)nc32)[C@H](O)[C@@H]1O`, for which the Stabilty result in data set [1], in data set [7], in data set [11] and in [12] was “Stable” each time. Moreover, the IC50 against 5'-nucleotidase [2] is 2.6 nM; on 5'-nucleotidase [4], 3 nM; at 5'-nucleotidase [5], 0.55 nM; against 5'-nucleotidase [8], 13 nM; in data set [9], more than 10000 nM; at Adenosine receptor A2a it was more than 10000 nM. Besides, in data set [10], the IC50 is more than 10000 nM. The molecule also gave a clearance in data set [3] of 2.17 mL/min/kg. In addition, the half-life in [6] is 1.2 h.

The record behind these values is ChEMBL document CHEMBL4765491, “Discovery of Potent and Selective Methylenephosphonic Acid CD73 Inhibitors” (J Med Chem, 2021).
